# Hck-Nef inh: blocks Nef-activated human Hck kinase; Recombinant Hck-YEEI plus Nef, Z-Lyte FRET kinase assay; hit rate 0.68% among 220,000; inhibition, % at 20 µM;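 active means Hck-Nef kinase inhibition above about 50%, limit read from the data; inactive means inhibition below that limit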;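 further: 0% = DMSO with Hck plus Nef and 100% = Hck alone without Nef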
# p47phox inh: blocks human p47phox regulatory protein of NADPH oxidases; p47phox/p22phox peptide binding, fluorescence polarization, 2 h; hit rate 0.53% among 220,000; AID 1274; inhibition, % at 24.7 µM; P14598;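 further: 0% = p47phox with labelled peptide and 100% = labelled peptide alone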
# Diaph act CS: counter-screen for diaphorase-based assays: diaphorase activators and chemical reducers. hit rate 0.005% among 190,000. Diaphorase/resazurin coupled assay, resorufin fluorescence, 16 min; stronger effect = higher value; 1 = vehicle wells, 0 = NADH-free wells. activation factor at 20 µM. AID 1229;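 active means diaphorase activity raised at least twofold by the compound at 20 µM; inactive means activation factor below 2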
#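 Measured by – red resorufin fluorescence at 544/590 nm excitation/emission · Test system – Clostridium kluyveri diaphorase, purified enzyme · Incubation – reaction time 16 min, room temperature · Buffer or medium – 50 mM HEPES pH 7.4 with 4.542 mM MgCl2, 0.005% Tween 20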
# 14-3-3 Bad PPI: disrupts binding of bovine 14-3-3 zeta to phospho-Bad peptide. inhibition, % at 21.7 µM. hit rate 0.71% among 220,000. TR-FRET 14-3-3zeta/Dy647-pBad peptide displacement, 1 h;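 active means inhibition above about 70%, limit read from the data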;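 further: 0% = full 14-3-3 plus peptide FRET controls and 100% = background without 14-3-3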
# Target sequence (P63103 whole entry, looked up): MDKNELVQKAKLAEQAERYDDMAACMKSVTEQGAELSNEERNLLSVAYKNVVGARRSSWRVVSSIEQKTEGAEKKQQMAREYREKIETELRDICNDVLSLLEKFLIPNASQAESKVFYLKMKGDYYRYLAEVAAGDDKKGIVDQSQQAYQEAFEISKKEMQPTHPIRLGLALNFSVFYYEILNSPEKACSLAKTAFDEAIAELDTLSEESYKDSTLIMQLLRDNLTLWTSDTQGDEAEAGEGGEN
# eIF4E-4G inh: inhibitors of eIF4E and eIF4G interaction in translation initiation; TR-FRET eIF4E-eIF4GI(517-606) binding, 2 h; P63073+Q04637; hit rate 0.37% among 220,000; inhibition, % at 21.7 µM;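 further: 0% = full FRET control wells and 100% = background wells lacking eIF4GI fragment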
# * = called active by the depositor; . = not tested or not shown; + = active, no number; ! = not confirmed by another sample; [ ] = another dose, or the depositor's remark. Most compounds without a hit are left out; they make up all but 2% or so of the library.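 How the source made its calls, unless noted: active means inhibition above about 30% (limit read from the data); inactive means the rest.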
SMILES,Hck-Nef inh,p47phox inh,Diaph act CS,14-3-3 Bad PPI,eIF4E-4G inh
O=C(c1cnc2sccn2c1=O)N1CCN(c2ccccc2Cl)CC1,18,0,.,-2,98*
CN(C)C(=O)COC(=O)c1cccc(CN2C(=O)c3ccccc3C2=O)c1,19,-2,0.9,10,1
CN1CCN(C2=Nc3ccccc3Oc3ccc(Cl)cc32)CC1,-1,38*!,0.9,-3,0
O=C(CCCc1c[nH]c2ccccc12)Nc1ccc(S(=O)(=O)Nc2ncccn2)cc1,22,-35,.,-7,-1
CCn1c(C)c(C(C)=O)c(N2CCN(C(=O)c3ccco3)CC2)nc1=S,0,1,0.9,43,71*
Cc1ccc(-n2c(Cc3cccs3)nnc2SCC(=O)Nc2ccc(F)c(F)c2)cc1,2,75*,0.8,-4,-18
CNC(=O)C(=O)N/N=C/c1cccnc1,13,6,.,8,-1
CC(C)(Oc1ccc(Cl)cc1)C(=O)OCC(=O)Nc1ncc(Cl)cc1Cl,0,-21,0.9,88*,-3
CCc1c(C)c2cc(Cl)c(O)c(CN(C)C)c2oc1=O,123*,-4,0.9,-2,0
Cn1c(=O)[nH]c(=O)c2c1nc1n2CC(COc2ccc3ccccc3c2)O1 (configuration not stated),24,-1,.,2,0
Cc1ccc(Cn2c(SC(C)C(N)=O)nc3ccccc3c2=O)cc1 (configuration not stated),16,0,0.9,1,2
Cc1cccc(OCC(=O)NNc2c3ccccc3nc3ccccc23)c1,1,-8,0.9,6,3
Cn1c(-c2ccc(F)cc2)cnc1NCc1ccc(F)cc1,-1,-20,0.9,80*,-7
Cc1ccc(Cl)cc1Nc1nc(-c2sc(NC(=O)c3cccc(Cl)c3)nc2C)cs1,8,-26,1,89*,-20
O=C(c1ccc(Br)cc1)N(c1ccccn1)C1CCCCC1,23,-3,.,7,2
Cc1nn2c(NC(C)C)c3c(nc2c1-c1ccccc1)CCC3,16,-7,.,7,2
Cn1cc(/C=C/C(=O)c2ccccc2)c2ccccc21,19,-11,.,91*,3
COC(=O)Nc1ccc2c(c1)N(C(=O)CCN1CCN3CCCC3C1)c1ccccc1CC2 (configuration not stated),-4,-18,0.8,72*!,-14
COC(=O)c1sccc1NC(=O)CNC(=O)c1ccccc1,20,0,0.9,-2,1
Cc1cc2c(C)cc(=O)oc2c2c1NCCC2,97*,-8,0.8,2,2
O=C(CSc1nnc(COc2ccc3c(c2)CCCC3)o1)Nc1ccc(F)cc1,2,-5,1,87*,-3
O=C(Nc1ccc(-c2nc3cc(NC(=O)c4cccs4)ccc3o2)cc1)c1cccs1,3,10,1.2,74*[fluorescence artefact?],-44
C/C=C/c1ccc(OCCCCn2cncn2)c(OC)c1,0,3,1.1,75*,-8
C=CCn1c(SCC(=O)Nc2ccccc2OC)nnc1-c1ccccn1,1,-10,1,79*,-5
C(=C\c1nccc2c1[nH]c1ccccc12)/c1ccccc1,164*,-17,.,0,4
SMILES,Hck-Nef inh,p47phox inh,Diaph act CS,14-3-3 Bad PPI,eIF4E-4G inh
Cc1cc(/C=C2/C(=N)N3C(=NC2=O)SN=C3S(C)(=O)=O)c(C)n1-c1ccccc1F,30,-21,0.9,-16,31*
Cc1c(C)c2cc(Cl)c(O)c(CN(C)C)c2oc1=O,87*,6,0.9,-2,2
COc1ccc(C(=O)N2CCN(S(=O)(=O)c3ccc(C)cc3)CC2)cc1S(=O)(=O)N1CCOCC1,15,-2,.,-1,62*
Cc1ccc(C(=O)NC2CCCCNC2=O)cc1 (configuration not stated),14,-7,.,-2,90*
Cc1ccc(S(=O)(=O)N(C)C)cc1NC(=S)N1CCN(Cc2ccc3c(c2)OCO3)CC1,4,-4,0.9,-6,-4
CCOc1ccc(-c2cc(CCCC(=O)NCc3ccco3)no2)cc1,-3,33*,0.9,-1,-1
Cc1ccc(Cn2c(Cc3ccccc3)nc3ccccc32)cc1,-1,-21,0.8,66,2
O=C(CNC(=O)C1CCCCC1)Nc1cc(Cl)ccc1Cl,-1,-7,0.9,-8,11
CCOc1ccc(NC2=C(Cl)C(=O)N(Cc3ccccc3)C2=O)cc1,0,-6,0.9,5,0
COc1cccc2c1OC1(C)CC2NC(=O)N1Cc1ccccc1 (configuration not stated),-24,-5,1,-1,0
Cc1ccc(NC(=O)C2CCCN2S(=O)(=O)c2ccc3c(c2)n(C)c(=O)c(=O)n3C)c(C)c1 (configuration not stated),21,-9,.,5,4
COc1ccc(NC(=O)CSc2ccccn2)cc1OC,-1,-10,0.9,72*,-3
Cn1ccc(NC(=O)Nc2cccc([N+](=O)[O-])c2)n1,6,-6,1,-4,0
CN(C)c1cccc2c1c(NC(=O)c1ccc(Cl)cc1)nn2C,0,-19,.,-9,7
CCCCC1(C)OC(=O)C(=Cc2ccc(-c3ccc(Cl)c(C(=O)O)c3)o2)C(=O)O1 (configuration not stated),19,-9,.,9,3
CC1=CC(C)(C)Nc2ccc(C)cc21,1,-5,0.7,81*,6
Cc1ccc(C)c(NC(=O)CSc2nnc(-c3ccncc3)n2N)c1,-1,34*,0.9,-8,-27
COc1ccc(-c2noc(=O)n2CC(=O)N2CCC(Cc3ccccc3)CC2)cc1,20,-5,0.7,-3,0
Nc1c(C(=O)O)ccc2c1C(=O)c1ccccc1C2=O,14,77*,0.8,-1,0
Nc1ncnc2c1ncn2CCN1CCCCC1,4,-6,1,5,4
Cc1cc(C)n2nc(-c3ccco3)nc2n1,16,7,0.8,-21,1
O=C(NNc1cc(N2CCOCC2)nc(N2CCOCC2)n1)c1ccc([N+](=O)[O-])cc1,13,49*,0.6,-9,-4
COc1ccccc1-n1cnnc1SCC(=O)NCC1CCCO1 (configuration not stated),-3,-12,1,-11,1
COc1cc(CN2CCC(C(=O)N3CCCC(C)C3)CC2)cc(Br)c1O (configuration not stated),1,0,0.8,79*,15
O=C(COc1cccnc1[N+](=O)[O-])Nc1cc(S(=O)(=O)N2CCCCC2)ccc1Cl,18,-8,.,4,-15
COc1cccc(CNc2ncn[nH]2)c1OCc1ccc(F)cc1,22,5,1,-10,-1
CCOc1ccc(-n2c(=O)c3sccc3n(Cc3ccc(C)cc3)c2=O)cc1,-1,-3,1,-17,0
